{"data": "Results pooled from the literature", "note": "Compare with care: the assays were run in different laboratories. pIC50: −log10 of the molar value."}
{"SMILES": "C=CC(=O)N1CCN(c2nc(=O)n(-c3c(C)ccnc3C(C)C)c3nc(-c4c(O)cccc4F)c(F)cc23)[C@@H](C)C1", "cell line": "PC-9", "observed": "cell growth or viability", "technique": "ATP luminescence", "pIC50": "< 5.00"}
{"SMILES": "CCCOc1nc(-c2cccc(O)c2)cc(-c2cc3ccccc3nc2N2CCOCC2)c1C#N", "cell line": "NFS-60", "observed": "cell growth or viability", "technique": "MTT", "time": "72 h", "pIC50": 6.82}
{"SMILES": "C=CC(=O)Nc1cc(Nc2nccc(-c3cn(C)c4ccccc34)n2)c(OC)cc1N(C)CCN(C)C", "cell line": "PC-9", "observed": "cell growth or viability", "technique": "MTS", "time": "72 h", "pIC50": 5.84}
{"SMILES": "O=C(CCNNC(=O)c1ccncc1)NCc1ccccc1", "cell line": "DH82", "observed": "PGE2 release", "action": "inhibitor", "technique": "ELISA", "time": "24 h", "setting": "LPS-stimulated", "pIC50": "< 3.70"}
{"SMILES": "Nc1n[nH]c2nc(-c3cccc(O)c3)cc(-c3cc4ccccc4nc3N3CCOCC3)c12", "cell line": "NFS-60", "observed": "cell growth or viability", "technique": "MTT", "time": "72 h", "pIC50": 7.19}
{"SMILES": "COc1cc2c3c(n(CCCNC(C)C)c(=O)c2cc1OC)-c1nc2c(cc1C3=O)OCO2", "cell line": "Raji", "observed": "cell growth or viability", "technique": "MTS", "time": "72 h", "pIC50": 6.74}
{"SMILES": "COCCC(=O)NCc1ccccc1", "cell line": "DH82", "observed": "NO release", "action": "inhibitor", "technique": "Griess", "time": "24 h", "setting": "LPS-stimulated", "pIC50": 3.77}
{"SMILES": "CCOc1nc(-c2cccc(O)c2)cc(-c2cc3ccccc3nc2N2CCOCC2)c1C#N", "cell line": "NFS-60", "observed": "cell growth or viability", "technique": "MTT", "time": "72 h", "pIC50": 7.07}
{"SMILES": "C=C(F)C(=O)N1CCN(c2nc(OC[C@@H]3CCCN3C)nc3c2CCN(c2cccc4cccc(Cl)c24)C3)C[C@@H]1CC#N", "cell line": "AGS", "observed": "cell growth or viability", "technique": "ATP luminescence", "setting": "3D culture", "pIC50": "< 6.00"}
{"SMILES": "CCCOc1nc(-c2cccc(O)c2)cc(-c2cc3cc(OC)ccc3nc2N2CCOCC2)c1C#N", "cell line": "NFS-60", "observed": "cell growth or viability", "technique": "MTT", "time": "72 h", "pIC50": 7.19}
{"SMILES": "Cc1nc2cccc(N)c2c(=O)n1C1CCC(=O)NC1=O (stereo not drawn)", "cell line": "NCI-H929", "observed": "cell growth or viability", "technique": "CCK-8", "time": "96 h", "pIC50": "> 6.48"}
{"SMILES": "COc1cc2c3c(n(CCCn4ccnc4)c(=O)c2cc1OC)-c1nc2c(cc1C3=O)OCO2", "cell line": "Raji", "observed": "cell growth or viability", "technique": "MTS", "time": "72 h", "pIC50": 6.69}
{"SMILES": "NC(=O)c1ccncc1", "cell line": "DH82", "observed": "PGE2 release", "action": "inhibitor", "technique": "ELISA", "time": "24 h", "setting": "LPS-stimulated", "pIC50": "< 3.70"}
{"SMILES": "COc1ccc(-c2cc(-c3cccc(Br)c3)c3c(=O)n(C)c(=O)n(C)c3n2)cc1", "cell line": "HCT-116", "observed": "cell growth or viability", "technique": "MTT", "time": "48 h", "pIC50": 5.10}
{"SMILES": "NCCC(=O)NCc1ccccc1", "cell line": "DH82", "observed": "NO release", "action": "inhibitor", "technique": "Griess", "time": "24 h", "setting": "LPS-stimulated", "pIC50": 3.80}
{"SMILES": "CC(C)c1ccccc1[C@@H]1CCCN1C1CC2(CCN(c3ccc(C(=O)NS(=O)(=O)c4ccc(NC[C@H]5CC[C@](C)(O)CC5)c([N+](=O)[O-])c4)c(Oc4cnc5[nH]ccc5c4)c3)CC2)C1", "cell line": "DOHH-2", "observed": "cell growth or viability", "technique": "ATP luminescence", "time": "48 h", "pIC50": 8.19}
{"SMILES": "O=C(CCO)NCc1ccccc1", "cell line": "DH82", "observed": "NO release", "action": "inhibitor", "technique": "Griess", "time": "24 h", "setting": "LPS-stimulated", "pIC50": 4.24}
{"SMILES": "COc1ccc(-c2cc(-c3cc(OC)ccc3OC)c3c(=O)[nH]c(=O)[nH]c3n2)cc1", "cell line": "HCT-116", "observed": "cell growth or viability", "technique": "MTT", "time": "48 h", "pIC50": 4.93}
